Paper PMC11344153 (Scientific Reports, 2024)

Columns and labels:
[1] = tested on: N-terminal peptide of GPIHBP1; assay: SPR binding to immobilized N-terminal peptide of GPIHBP1; set-up: species or system human; conditions: even at concentrations of 1 μM, 25 °C, 20 mM HEPES pH 7.4, 0.15 M NaCl
In short: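 Biacore SPR with 578 RU of biotinylated N-terminal GPIHBP1 peptide captured on the sensor (148.5 fmol/mm2). Analytes were tenfold-diluted pooled nonfasting human plasma, tenfold-diluted lipoprotein-deficient plasma (± 20, 40 or 80 nM purified bovine LPL) or isolated heparin-binding proteins (antithrombin III, protamine, FGF-2). Flow was 20 µl/min at 25 °C in 20 mM HEPES pH 7.4, 0.15 M NaCl.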

LPL = target: T1, LPL (Bos taurus, UniProt P11151); assay type: binding, bovine; conditions: fluorescence anisotropy, 10 IU/ml heparin in phosphate buffer
T1 sequence (P11151 29-478): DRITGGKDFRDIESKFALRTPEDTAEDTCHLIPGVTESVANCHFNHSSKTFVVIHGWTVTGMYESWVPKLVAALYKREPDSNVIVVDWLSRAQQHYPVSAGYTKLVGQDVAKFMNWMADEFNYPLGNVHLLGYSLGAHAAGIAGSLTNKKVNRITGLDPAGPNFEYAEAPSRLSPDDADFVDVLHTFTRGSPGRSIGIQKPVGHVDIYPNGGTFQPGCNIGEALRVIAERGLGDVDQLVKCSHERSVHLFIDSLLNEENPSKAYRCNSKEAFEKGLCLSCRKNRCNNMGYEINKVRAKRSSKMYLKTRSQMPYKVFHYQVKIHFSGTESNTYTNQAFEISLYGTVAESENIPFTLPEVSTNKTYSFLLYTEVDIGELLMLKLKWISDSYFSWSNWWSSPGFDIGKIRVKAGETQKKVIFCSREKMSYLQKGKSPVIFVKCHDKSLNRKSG
In short: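 N-terminal GPIHBP1 peptide labeled at cysteine with DyLight 488 maleimide, 100 nM, mixed with increasing LPL concentrations in 20 mM phosphate, pH 7.4, 0.15 M NaCl plus 10 IU/ml heparin. Excitation 493 nm, emission 518 nm, with emission polarizer parallel and perpendicular to vertical excitation. Anisotropy change versus LPL concentration fitted to a 1:1 binding model for KD.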

Row | binding to the immobilized N-terminal domain of GPIHBP1 [1] | effect on the interaction between LPL and the N-terminal domain of GPIHBP1 (LPL) | Substance
1 | no binding |  | FGF-2: heparin binding protein, ICN Biomedicals
2 | no binding |  | antithrombin III
3 |  | completely blocked the interaction | heparin
4 | no binding |  | protamine
